The term Cmax denotes the highest concentration seen after dosing. For orientation: half-life means how long it takes for the measured level to halve.

The nature of data set [1]: Maximum concentration determined in monkeys dosed intravenously with 30 mg/kg. The note with it: simiiformes, in vivo, iv. Details: dose 30 mg/kg, route intravenous. Format: ADME, organism-based. Summed up: (§1)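 Male rhesus monkeys (n = 4) received 30 mg/kg iv in 0.9% saline. Cephalic-vein plasma was sampled over 8 h, and 0–24 h cumulative urine was collected in metabolism cages into 0.1 M sodium citrate, pH 6.5. Antibacterial activity was quantified by agar well diffusion bioassay against plasma- or citrate-based standard curves. Half-life was 0.693/β from the terminal phase, and urinary recovery was % of administered dose.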

Data set [2] in a line: Maximum concentration determined in rats dosed intravenously with 20 mg/kg. Format: ADME, organism-based. Set-up: dose 20 mg/kg, route intravenous. The note with it: rat, in vivo, iv. Summed up:
(§2)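 Male Sprague–Dawley rats (n = 4) were given 20 mg/kg iv in 0.9% saline through a jugular cannula, with serial plasma samples and cumulative urine collected over 6 h. Urine was collected into 0.1 M citrate, pH 6.5, and samples were stored at -70 °C. Drug was measured by agar well diffusion bioassay (E. coli ATCC4157 or M. luteus ATCC9241) against spiked standard curves. Half-life was 0.693/β from the terminal slope, and urinary recovery was % of dose.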

Data set [3] is filed under the species Homo sapiens. Briefly: (§3) In vitro plasma protein binding was evaluated by using Human plasma at 20 ug/mL. The class given is ADME. In outline: (§4)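 Binding was measured by ultrafiltration (Centrifree micropartition) in pooled plasma (ICR mouse, Sprague–Dawley rat, rhesus monkey or human) at a drug concentration of 20 μg/mL.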
Another data set has as its system Rhesus monkey. Briefly: In vitro plasma protein binding was evaluated by using rhesus monkey at 20 ug/mL. The class given is ADME, Macaca mulatta. Summed up: as §4
A further data set is filed under the species Mus musculus. Briefly: In vitro plasma protein binding was evaluated using ICR mouse at 20 ug/mL. Format: ADME. In outline: as §4
Data set [4] can be described thus: Percent urinary recovery (as total antibacterial activity) in monkeys dosed intravenously with 30 mg/kg. The note with it: simiiformes, in vivo, iv. The class given is ADME, organism-based, Urine. Details: dose 30 mg/kg, route intravenous. In outline: as §1
Data set [5] concerns Rattus norvegicus. Briefly: Percent urinary recovery (as total antibacterial activity) in rats dosed intravenously with 20 mg/kg. Format: ADME, organism-based, Urine. Set-up: dose 20 mg/kg, route intravenous. The settings on record: in vivo, iv. In outline:
as §2

Data set [6] can be described thus: Half-life determined in monkeys dosed intravenously with 30 mg/kg. The class given is ADME, organism-based. Set-up: dose 30 mg/kg, route intravenous. The settings on record: simiiformes, in vivo, iv. In outline: as §1
Data set [7] can be described thus: Half-life determined in rats dosed intravenously with 20 mg/kg. Details: dose 20 mg/kg, route intravenous. Format: ADME, organism-based. The note with it: rat, in vivo, iv. Summed up: as §2
A further data set deals with Escherichia coli. Kind of data set: In vitro evaluation of antimicrobial activity against Escherichia coli EC14 strain. The class given is functional.
Another data set has as its system Enterobacter cloacae. Briefly: In vitro evaluation of antimicrobial activity against Enterobacter cloacae EB5 strain. Format: functional.
The test system of another data set is Haemophilus influenzae. Briefly: In vitro antimicrobial activity against Haemophilus influenzae C.L. strain. Format: functional.
The subject of another data set is Klebsiella. Briefly: In vitro antimicrobial activity against Klebsiella X26 strain. Format: functional.
Data set [8] concerns Staphylococcus aureus. Kind of data set: In vitro evaluation of antimicrobial activity against 31 strains of heteroresistant Staphylococcus aureus in trypticase soy broth with 4% sodium chloride. Format: functional.
Data set [9] deals with Staphylococcus aureus. Briefly: In vitro evaluation of antimicrobial activity against heteroresistant Staphylococcus aureus ST 430 strain in trypticase soy broth. Format: functional.
Data set [10] has as its system Staphylococcus aureus. Briefly: In vitro evaluation of antimicrobial activity against heteroresistant Staphylococcus aureus ST 430 strain in trypticase soy broth with 4% sodium chloride. Format: functional.
Data set [11] concerns Pseudomonas aeruginosa. Briefly: Antimicrobial activity against Pseudomonas PS18 strain. The class given is functional.
Data set [12] concerns Pseudomonas aeruginosa. Briefly: In vitro antimicrobial activity against Pseudomonas X239 strain. The class given is functional.
In data set [13] the test system is Staphylococcus epidermidis. Briefly: In vitro antimicrobial activity against Staphylococcus epidermidis 222 strain. The class given is functional.
In data set [14] the test system is Staphylococcus epidermidis. Briefly: In vitro antimicrobial activity against Staphylococcus epidermidis 270 strain. The class given is functional.
For data set [15], the system named is Staphylococcus aureus. Briefly: In vitro antimicrobial activity against Staphylococcus aureus S13E strain. Format: functional.
Data set [16] concerns Staphylococcus aureus. Kind of data set: In vitro antimicrobial activity against Staphylococcus aureus X400 strain. The class given is functional.
A further data set relates to Streptococcus pneumoniae. Briefly: In vitro antimicrobial activity against Streptococcus pneumoniae PARK strain. The class given is functional.
The species entered for data set [17] is Rattus norvegicus. Kind of data set: (§5) In vitro plasma protein binding was evaluated using Sprauge-Dawley rat at 20 ug/mL. Format: ADME. Summed up:
as §4

In data set [18] the test system is Staphylococcus aureus. Kind of data set: In vitro antimicrobial activity against Staphylococcus aureus X1.1 strain. Format: functional.
The species named for data set [19] is Homo sapiens. The description is as §3. Format: functional. In outline:
as §4

For data set [20], the species on record is Rattus norvegicus. Described as §5. The class given is functional. In outline: as §4

Regarding `Nc1nc(/C(=N\OCCF)C(=O)N[C@@H]2C(=O)N3C(C(=O)[O-])=C(Sc4nc5cnccc5s4)CC[C@H]23)cs1.[Na+]`, the Cmax in data set [1] was 343 µg/mL; in [2], 56.7 µg/mL. In addition, the Bound in the data set filed under Homo sapiens [3] stood at 96.6%; in the data set on Rhesus monkey, 98.5%; in the data set listed under Mus musculus, 88.5%; in the data set listed under Rattus norvegicus [17], 95%. The figures for the Recovery (in data set [4]; with Rattus norvegicus [5]) were 46.8% and 37.2%, respectively. Further, the results for the half-life in [6] and in data set [7] were 58.4 min and 35.1 min, respectively. Further, the MIC was 0.06 µg/mL with Escherichia coli; 1 µg/mL against Enterobacter cloacae; 0.03 µg/mL against Haemophilus influenzae; 0.03 µg/mL in the data set with Klebsiella; 2.6 µg/mL against Staphylococcus aureus [8]; 0.5 µg/mL against Staphylococcus aureus [9]. For the same molecule, the MIC came out at 1 µg/mL against Staphylococcus aureus [10]; 32 µg/mL with Pseudomonas aeruginosa [11]; 32 µg/mL in the data set on Pseudomonas aeruginosa [12]; 0.5 µg/mL in [13]; 2 µg/mL in data set [14]; 0.5 µg/mL with Staphylococcus aureus [15]. Moreover, the MIC in the data set with Staphylococcus aureus [16] is 4 µg/mL; in the data set with Streptococcus pneumoniae, below 0.008 µg/mL; in the data set on Staphylococcus aureus [18], 0.125 µg/mL.
Turning to `CO/N=C(\C(=O)N[C@@H]1C(=O)N2C(C(=O)O)=C(CSc3nc(=O)c(O)nn3C)CS[C@H]12)c1csc(N)n1` [CEFTRIAXONE], the Bound in the data set filed under Homo sapiens [19] was 94%; in the data set filed under Rattus norvegicus [20] it was 88.5%.
